Data as given in ChEMBL document CHEMBL1123810, “Synthesis and cardiotonic activity of a series of substituted 4-alkyl-2(1H)-quinazolinones” (J Med Chem, 1987).

Columns and labels:
Canis familiaris [1] = experiment: Effect on arterial blood pressure (MAP) in anesthetized open-chest dogs at 8.75 mg/kg intravenous dose; format: functional, Canis lupus familiaris
Summary of the method: (§1)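 Pentobarbital-anesthetized (45 mg/kg i.p.), ventilated mongrel dogs, open chest. MAP came from a femoral artery cannula, HR from a cardiotachometer triggered by the pressure pulse, and CF from a right-ventricle strain gauge. Compound in 10% DMF/saline or as the HCl salt in saline was infused iv in 3–4 stepwise rising doses, each over 5 min. Responses are % change from predrug control at the maximum dose given.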

Canis familiaris [2] = experiment: Effect on heart rate (HR) in anesthetized open-chest dogs at 8.75 mg/kg intravenous dose; format: functional, Canis lupus familiaris; summary of the method: as §1
Canis familiaris [3] = experiment: Effect on myocardial contractile force (CF) in anesthetized open-chest dogs at 8.75 mg/kg intravenous dose; format: functional, Canis lupus familiaris, Myocardium; summary of the method: as §1
Canis familiaris [4] = experiment: Effect that produces a 50% increase in myocardial contractile force (CF) above control in anesthetized open-chest dogs at 8.75 mg/kg intravenous dose; format: functional; conditions: Canis lupus familiaris, Myocardium
Summary of the method: (§2)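 Anesthetized (pentobarbital 45 mg/kg i.p.), artificially respired mongrel dogs with right thoracotomy. Contractile force was read by a strain gauge on the right ventricle. Compound was given in 10% DMF in saline, or as the HCl salt in saline, by femoral vein infusion in 3–4 stepwise increasing doses, each over 5 min. ED50 (mg/kg iv) is the dose giving a 50% CF rise over control, taken from 3–4 point dose–response curves by graphic estimation (n = 1, 2 dogs) or linear regression (n ≥ 3).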

[5] = biological target: Phosphodiesterase 3 (Canis familiaris); experiment: Inhibitory activity against canine cardiac fraction III cyclic AMP phosphodiesterase (PDE III)
Canis familiaris [6] = experiment: Effect on arterial blood pressure (MAP) in anesthetized open-chest dogs at 1.875 mg/kg intravenous dose; format: functional, Canis lupus familiaris; summary of the method: as §1
Canis familiaris [7] = experiment: Effect on heart rate (HR) in anesthetized open-chest dogs at 1.875 mg/kg intravenous dose; format: functional, Canis lupus familiaris; summary of the method: as §1
Canis familiaris [8] = experiment: 50% increase in myocardial contractile force (CF) above control in anesthetized open-chest dogs at 1.875 mg/kg intravenous dose; format: functional; conditions: Canis lupus familiaris, Myocardium; summary of the method: as §2
Canis familiaris [9] = experiment: Effect on myocardial contractile force (CF) in anesthetized open-chest dogs at 1.875 mg/kg intravenous dose; format: functional, Canis lupus familiaris, Myocardium; summary of the method: as §1
Canis familiaris [10] = experiment: Effect on heart rate (HR) in anesthetized open-chest dogs at 3.75 mg/kg intravenous dose; format: functional, Canis lupus familiaris; summary of the method: as §1
Canis familiaris [11] = experiment: 50% increase in myocardial contractile force (CF) above control in anesthetized open-chest dogs at 3.75 mg/kg intravenous dose; format: functional; conditions: Canis lupus familiaris, Myocardium; summary of the method: as §2
Canis familiaris [12] = experiment: Effect on myocardial contractile force (CF) in anesthetized open-chest dogs at 3.75 mg/kg intravenous dose; format: functional, Canis lupus familiaris, Myocardium; summary of the method: as §1
Canis familiaris [13] = experiment: Effect on arterial blood pressure (MAP) in anesthetized open-chest dogs at 3.75 mg/kg intravenous dose; format: functional, Canis lupus familiaris; summary of the method: as §1
[14] = biological target: Phosphodiesterase 3 (Canis familiaris); experiment: Inhibition of canine cardiac fraction III cAMP phosphodiesterase (PDE 3) at 1.875 mg/kg intravenous dose
Canis familiaris [15] = experiment: Effect on arterial blood pressure (MAP) in anesthetized open-chest dogs at 0.875 mg/kg intravenous dose; format: functional, Canis lupus familiaris; summary of the method: as §1
Canis familiaris [16] = experiment: Effect on heart rate (HR) in anesthetized open-chest dogs at 0.875 mg/kg intravenous dose; format: functional, Canis lupus familiaris; summary of the method: as §1
Canis familiaris [17] = experiment: 50% increase in myocardial contractile force (CF) above control in anesthetized open-chest dogs at 0.875 mg/kg intravenous dose; format: functional; conditions: Canis lupus familiaris, Myocardium; summary of the method: as §2
Canis familiaris [18] = experiment: Effect on myocardial contractile force (CF) in anesthetized open-chest dogs at 0.875 mg/kg intravenous dose; format: functional, Canis lupus familiaris, Myocardium; summary of the method: as §1
[19] = biological target: Phosphodiesterase 3 (Canis familiaris); experiment: Inhibition of canine cardiac fraction III cAMP phosphodiesterase (PDE 3) at 0.875 mg/kg intravenous dose

Row | IC50 [5] [µM] | Structure (SMILES) | Change (Canis familiaris [1]) [%] | Change (Canis familiaris [2]) [%] | Change (Canis familiaris [3]) [%] | ED50 (Canis familiaris [4]) [mg/kg] | Change (Canis familiaris [6]) [%] | Change (Canis familiaris [7]) [%] | ED50 (Canis familiaris [8]) [mg/kg] | Change (Canis familiaris [9]) [%] | further results
1 | 18 | Br.Cc1nc(O)nc2ccc(O)c(O)c12 | 8 | 0 | 39 | > 8.75 | – | – | – | – | –
2 | – | Cc1nc(O)nc2ccc3c(c12)OCO3 | – | – | – | – | -14 | 13 | 0.69 | 71 | –
3 | 138 | Cc1nc(O)nc2ccccc12 | -8 | 16 | 93 | 3.45 | – | – | – | – | –
4 | – | Cc1nc(O)nc2ccc(N3CCCCC3)cc12 | – | – | – | – | – | – | – | – | Change (Canis familiaris [10]): 35%; ED50 (Canis familiaris [11]): 1.13 mg/kg; Change (Canis familiaris [12]): 116%; Change (Canis familiaris [13]): -21%
5 | – | COc1cc2nc(O)nc(C)c2c(OC)c1OC | – | – | – | – | -9 | 0 | > 1.87 | 11 | –
6 | – | CCc1nc(O)nc2cc(OC)c(OC)cc12 | -28 | 13 | 82 | 3.4 | – | – | – | – | –
7 | 38 | Cc1nc(O)nc2ccc(N(C)C)cc12 | -23 | 23 | 90 | 1.2 | – | – | – | – | –
8 | 100 | COc1cc2nc(O)nc(C(F)(F)F)c2cc1OC | -15 | 0 | 23 | > 8.75 | – | – | – | – | –
9 | – | COc1cc2nc(O)nc(Cc3ccccc3)c2cc1OC | – | – | – | – | 30 | 3 | > 1.87 | 33 | IC50 [14]: 13 µM
10 | – | Cc1nc(O)nc2cc3c(cc12)OCO3 | 1 | 10 | 66 | 5.65 | – | – | – | – | –
11 | – | Cc1nc(O)nc2cc(Cl)c(Cl)cc12 | 1 | 2 | 10 | > 8.75 | – | – | – | – | –
12 | – | COc1ccc2nc(O)nc(C)c2c1 | – | – | – | – | – | – | – | – | Change (Canis familiaris [10]): 18%; ED50 (Canis familiaris [11]): 1.32 mg/kg; Change (Canis familiaris [12]): 111%; Change (Canis familiaris [13]): -10%
13 | – | Cc1nc(O)nc2ccc(Cl)cc12 | -21 | 33 | 85 | 1.8 | – | – | – | – | –
14 | – | COc1ccc2nc(O)ncc2c1OC | – | – | – | – | -9 | 10 | 1.64 | 101 | –
15 | – | CCc1nc(O)nc2ccc(OC)c(OC)c12 | – | – | – | – | 9 | 20 | 0.51 | 112 | IC50 [14]: 18 µM
16 | 190 | COc1cc(OC)c2nc(O)nc(C)c2c1 | -6 | 13 | 60 | 7.45 | – | – | – | – | –
17 | 25 | COc1cc(OC)c2c(C)nc(O)nc2c1 | -40 | 25 | 97 | 2.08 | – | – | – | – | –
18 | 43 | COc1cc2nc(O)nc(C(C)C)c2cc1OC | -27 | 21 | 112 | 1.39 | – | – | – | – | –
19 | 129 | COc1ccc(OC)c2c(C)nc(O)nc12 | -6 | 13 | 54 | – | – | – | – | – | –
20 | 22 | COc1cc2nc(O)nc(C3CCCC3)c2cc1OC | -19 | 11 | 71 | > 8.75 | – | – | – | – | –
21 | 100 | COc1cc2nc(O)nc(C)c2cc1OC | -35 | 19 | 90 | 2.42 | – | – | – | – | –
22 | 14 | COc1cc2nc(O)nc(-c3ccccc3)c2cc1OC | -25 | 7 | 106 | 4.1 | – | – | – | – | –
23 | – | COc1cc2c(C)nc(O)nc2c(OC)c1OC | – | – | – | – | -4 | 3 | > 1.87 | 10 | –
24 | – | COc1ccc2c(c(C)nc(=O)n2C)c1OC | – | – | – | – | 6 | 5 | > 1.87 | 31 | –
25 | – | Cc1nc(O)nc2ccc(N3CCOCC3)cc12 | – | – | – | – | – | – | – | – | Change (Canis familiaris [15]): -10%; Change (Canis familiaris [16]): 13%; ED50 (Canis familiaris [17]): 0.7 mg/kg; Change (Canis familiaris [18]): 59%
26 | – | Cc1nc(O)nc2ccc(N3CCN(C)CC3)cc12 | – | – | – | – | 0 | 6 | > 1.87 | 10 | IC50 [14]: 300 µM
27 | – | COc1ccc2[nH]c(=O)nc(C)c2c1OC [BEMARINONE] | – | – | – | – | – | – | – | – | Change (Canis familiaris [15]): -16%; Change (Canis familiaris [16]): 20%; ED50 (Canis familiaris [17]): 0.23 mg/kg; Change (Canis familiaris [18]): 114%; IC50 [19]: 17 µM
28 | – | Nc1cc(-c2ccncc2)c[nH]c1=O [INAMRINONE] | – | – | – | – | -10 | 12 | 0.38 | 134 | –
